{"source": "ChEMBL document CHEMBL5614453", "about": "(ACS Med Chem Lett, 2024)", "key": {"Carbonic anhydrase 7": {"biological_target": "Carbonic anhydrase 7 (Homo sapiens, UniProt P43166)", "sequence (P43166 whole entry)": "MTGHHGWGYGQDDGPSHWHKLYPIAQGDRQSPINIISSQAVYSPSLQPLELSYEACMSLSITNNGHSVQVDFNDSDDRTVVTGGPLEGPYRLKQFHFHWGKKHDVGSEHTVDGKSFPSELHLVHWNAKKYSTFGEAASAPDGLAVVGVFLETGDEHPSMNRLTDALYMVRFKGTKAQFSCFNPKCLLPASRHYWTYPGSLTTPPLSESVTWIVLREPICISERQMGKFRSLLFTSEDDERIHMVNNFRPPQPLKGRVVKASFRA", "test": "Inhibition of human CA7 preincubated for 15 mins by phenol red dye based stopped flow CO2 hydration assay"}, "Carbonic anhydrase 2": {"biological_target": "Carbonic anhydrase 2 (Homo sapiens, UniProt P00918)", "test": "Inhibition of human CA2 preincubated for 15 mins by phenol red dye based stopped flow CO2 hydration assay"}, "Mus musculus [1]": {"tested_on": "Mus musculus", "test": "Antihyperalgesic activity in CFA induced CD-1 albino mouse assessed as inhibition of mechanical allodynia by measuring paw withdrawal threshold at 220 mg/kg, po measured every 20 mins by von frey test", "assay_type": "functional, organism-based", "procedure,_shortened": "(§1)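 Von Frey testing before dosing and every 20 min afterward. Read-out is the weight (g) the animal tolerated on the paw. Mean of 6 mice from 2 experimental sets; compared with pretest (0 min) and with vehicle-treated controls.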"}, "Mus musculus [2]": {"tested_on": "Mus musculus", "test": "Antihyperalgesic activity in CFA induced CD-1 albino mouse assessed as inhibition of thermal hyperalgesia by measuring licking latency at 330 mg/kg, po measured after 20 to 100 mins by hot plate test", "assay_type": "functional, organism-based", "conditions": "time 20-100 min", "procedure,_shortened": "(§2)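 Hot plate test before dosing and every 20 min after. Time (s) to first hind-paw licking recorded. Mean of 6 mice from 2 experimental sets; compared with pretest (0 min) and vehicle controls.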"}, "Mus musculus [3]": {"tested_on": "Mus musculus", "test": "Antihyperalgesic activity in CFA induced CD-1 albino mouse assessed as inhibition of mechanical hyperalgesia by measuring paw withdrawal latency at 330 mg/kg, po measured after 20 to 100 mins by paw pressure test", "assay_type": "functional, organism-based", "conditions": "time 20-100 min", "procedure,_shortened": "(§3)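 Mechanical hyperalgesia measured by Paw Pressure test before dosing and every 20 min afterward, as paw-withdrawal latency (s). Values are means of 6 mice over 2 experimental sets; statistics vs pretest (0 min) and vs vehicle-treated controls.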"}, "Mus musculus [4]": {"tested_on": "Mus musculus", "test": "Antihyperalgesic activity in CFA induced CD-1 albino mouse assessed as inhibition of mechanical hyperalgesia by measuring paw withdrawal latency at 220 mg/kg, po measured every 20 mins by paw pressure test", "assay_type": "functional, organism-based", "procedure,_shortened": "as §3"}, "Mus musculus [5]": {"tested_on": "Mus musculus", "test": "Antihyperalgesic activity in CFA induced CD-1 albino mouse assessed as inhibition of thermal hyperalgesia by measuring licking latency at 220 mg/kg, po measured every 20 mins by hot plate test", "assay_type": "functional, organism-based", "procedure,_shortened": "as §2"}, "Carbonic anhydrase 12": {"biological_target": "Carbonic anhydrase 12 (Homo sapiens, UniProt O43570)", "sequence (O43570 whole entry)": "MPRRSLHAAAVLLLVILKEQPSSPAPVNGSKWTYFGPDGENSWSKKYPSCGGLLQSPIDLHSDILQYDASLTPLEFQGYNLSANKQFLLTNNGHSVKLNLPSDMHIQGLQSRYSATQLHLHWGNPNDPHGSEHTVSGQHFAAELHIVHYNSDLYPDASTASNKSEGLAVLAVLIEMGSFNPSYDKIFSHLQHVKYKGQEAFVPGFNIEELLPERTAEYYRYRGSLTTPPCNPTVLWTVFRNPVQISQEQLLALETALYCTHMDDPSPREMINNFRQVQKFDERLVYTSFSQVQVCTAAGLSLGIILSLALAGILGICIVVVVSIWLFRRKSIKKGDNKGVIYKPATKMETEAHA", "test": "Inhibition of human CA12 preincubated for 15 mins by phenol red dye based stopped flow CO2 hydration assay"}, "Mus musculus [6]": {"tested_on": "Mus musculus", "test": "Antihyperalgesic activity in CFA induced CD-1 albino mouse assessed as inhibition of mechanical allodynia by measuring paw withdrawal threshold at 330 mg/kg, po measured after 20 to 100 mins by von frey test", "assay_type": "functional, organism-based", "conditions": "time 20-100 min", "procedure,_shortened": "as §1"}, "Carbonic anhydrase 1": {"biological_target": "Carbonic anhydrase 1 (Homo sapiens, UniProt P00915)", "sequence (P00915 whole entry)": "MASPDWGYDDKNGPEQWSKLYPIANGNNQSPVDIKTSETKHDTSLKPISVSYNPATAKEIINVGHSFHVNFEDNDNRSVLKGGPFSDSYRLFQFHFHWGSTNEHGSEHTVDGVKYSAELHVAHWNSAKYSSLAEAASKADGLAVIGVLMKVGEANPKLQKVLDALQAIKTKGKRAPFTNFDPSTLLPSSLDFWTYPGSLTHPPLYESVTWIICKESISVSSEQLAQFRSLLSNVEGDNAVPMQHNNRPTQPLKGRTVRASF", "test": "Inhibition of human CA1 preincubated for 15 mins by phenol red dye based stopped flow CO2 hydration assay"}, "Carbonic anhydrase 4": {"biological_target": "Carbonic anhydrase 4 (Homo sapiens, UniProt P22748)", "sequence (P22748 whole entry)": "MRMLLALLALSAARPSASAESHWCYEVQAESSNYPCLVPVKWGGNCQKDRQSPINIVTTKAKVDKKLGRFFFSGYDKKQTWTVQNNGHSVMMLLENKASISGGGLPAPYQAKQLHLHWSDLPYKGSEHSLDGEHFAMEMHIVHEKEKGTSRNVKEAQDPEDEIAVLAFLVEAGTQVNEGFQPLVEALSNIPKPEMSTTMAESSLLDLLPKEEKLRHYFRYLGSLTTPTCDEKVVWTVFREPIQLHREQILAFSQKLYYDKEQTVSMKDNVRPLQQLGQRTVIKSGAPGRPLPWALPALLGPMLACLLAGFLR", "test": "Inhibition of human CA4 preincubated for 15 mins by phenol red dye based stopped flow CO2 hydration assay"}, "Carbonic anhydrase 9": {"biological_target": "Carbonic anhydrase 9 (Homo sapiens, UniProt Q16790)", "test": "Inhibition of human CA9 preincubated for 15 mins by phenol red dye based stopped flow CO2 hydration assay"}, "Mus musculus [7]": {"tested_on": "Mus musculus", "test": "Antihyperalgesic activity in CFA induced CD-1 albino mouse assessed as increase in pain threshold by measuring licking latency at 270 mg/kg, po measured after 40 mins by hot plate test", "assay_type": "functional, organism-based", "procedure,_shortened": "(§4)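 Mice received an intraplantar CFA injection, and vehicle-treated animals served as controls. Thermal hyperalgesia was measured by hot plate as time in s to the first hind-paw licking. Readings were taken before dosing and every 20 min afterwards. Values are the mean of 6 mice from 2 experimental sets.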"}, "Mus musculus [8]": {"tested_on": "Mus musculus", "test": "Antihyperalgesic activity in CFA induced CD-1 albino mouse assessed as inhibition of mechanical hyperalgesia by measuring paw withdrawal latency at 270 to 405 mg/kg, po measured every 20 mins by paw pressure test", "assay_type": "functional, organism-based", "conditions": "dose 270-405 mg/kg", "procedure,_shortened": "(§5)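 Inflammatory pain was induced by intraplantar CFA, with vehicle-treated controls. Mechanical hyperalgesia was measured by paw pressure test as paw withdrawal latency (s), before dosing and every 20 min after. Values are the mean of 6 mice from 2 experimental sets.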"}, "Mus musculus [9]": {"tested_on": "Mus musculus", "test": "Antihyperalgesic activity in CFA induced CD-1 albino mouse assessed as increase in pain threshold by measuring paw withdrawal latency at 405 mg/kg, po measured after 40 mins by paw pressure test", "assay_type": "functional, organism-based", "procedure,_shortened": "as §5"}, "Mus musculus [10]": {"tested_on": "Mus musculus", "test": "Antihyperalgesic activity in CFA induced CD-1 albino mouse assessed as increase in pain threshold by measuring paw withdrawal latency at 270 mg/kg, po measured after 40 mins by von frey test", "assay_type": "functional", "procedure,_shortened": "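Intraplantar CFA was used to induce inflammatory pain in mice, with vehicle-treated controls. Mechanical allodynia was measured by Von Frey test as the weight (g) tolerated on the paw, before dosing and every 20 min after. Values are the mean of 6 mice from 2 experimental sets.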"}, "Mus musculus [11]": {"tested_on": "Mus musculus", "test": "Antihyperalgesic activity in CFA induced CD-1 albino mouse assessed as increase in pain threshold by measuring paw withdrawal latency at 405 mg/kg, po measured after 40 mins by von frey test", "assay_type": "functional, organism-based"}, "Mus musculus [12]": {"tested_on": "Mus musculus", "test": "Antihyperalgesic activity in CFA induced CD-1 albino mouse assessed as inhibition of mechanical allodynia by measuring paw withdrawal threshold at 270 to 405 mg/kg, po measured every 20 mins by von frey test", "assay_type": "functional, organism-based", "conditions": "dose 270-405 mg/kg"}, "Mus musculus [13]": {"tested_on": "Mus musculus", "test": "Antihyperalgesic activity in CFA induced CD-1 albino mouse assessed as increase in pain threshold by measuring licking latency at 405 mg/kg, po measured after 40 mins by hot plate test", "assay_type": "functional, organism-based", "procedure,_shortened": "as §4"}, "Mus musculus [14]": {"tested_on": "Mus musculus", "test": "Antihyperalgesic activity in CFA induced CD-1 albino mouse assessed as increase in pain threshold by measuring paw withdrawal latency at 270 mg/kg, po measured after 40 mins by paw pressure test", "assay_type": "functional", "procedure,_shortened": "as §5"}, "Mus musculus [15]": {"tested_on": "Mus musculus", "test": "Antihyperalgesic activity in CFA induced CD-1 albino mouse assessed as inhibition of thermal hyperalgesia by measuring licking latency at 50 to 200 mg/kg, po measured after 40 mins by hot plate test", "assay_type": "functional, organism-based", "conditions": "dose 50-200 mg/kg", "procedure,_shortened": "as §2"}, "Mus musculus [16]": {"tested_on": "Mus musculus", "test": "Antihyperalgesic activity in CFA induced CD-1 albino mouse assessed as inhibition of mechanical allodynia by measuring paw withdrawal threshold at 50 to 200 mg/kg, po measured after 80 mins by von frey test", "assay_type": "functional, organism-based", "conditions": "dose 50-200 mg/kg", "procedure,_shortened": "as §1"}, "Mus musculus [17]": {"tested_on": "Mus musculus", "test": "Antihyperalgesic activity in CFA induced CD-1 albino mouse assessed as inhibition of thermal hyperalgesia by measuring licking latency at 50 to 200 mg/kg, po measured after 80 mins by hot plate test", "assay_type": "functional, organism-based", "conditions": "dose 50-200 mg/kg", "procedure,_shortened": "as §2"}, "Mus musculus [18]": {"tested_on": "Mus musculus", "test": "Antihyperalgesic activity in po dosed CFA induced CD-1 albino mouse assessed as inhibition of mechanical hyperalgesia by measuring paw withdrawal latency measured every 20 mins by paw pressure test", "assay_type": "functional, organism-based", "conditions": "dose 50-200 mg/kg", "procedure,_shortened": "as §3"}, "Mus musculus [19]": {"tested_on": "Mus musculus", "test": "Antihyperalgesic activity in CFA induced CD-1 albino mouse assessed as inhibition of mechanical hyperalgesia by measuring paw withdrawal latency at 50 to 200 mg/kg, po measured after 40 mins by paw pressure test", "assay_type": "functional, organism-based", "conditions": "dose 50-200 mg/kg", "procedure,_shortened": "as §3"}, "Mus musculus [20]": {"tested_on": "Mus musculus", "test": "Antihyperalgesic activity in po dosed CFA induced CD-1 albino mouse assessed as inhibition of mechanical allodynia by measuring paw withdrawal threshold measured every 20 mins by von frey test", "assay_type": "functional, organism-based", "conditions": "dose 50-200 mg/kg", "procedure,_shortened": "as §1"}, "Mus musculus [21]": {"tested_on": "Mus musculus", "test": "Antihyperalgesic activity in po dosed CFA induced CD-1 albino mouse assessed as inhibition of thermal hyperalgesia by measuring licking latency measured every 20 mins by hot plate test", "assay_type": "functional, organism-based", "conditions": "dose 50-200 mg/kg", "procedure,_shortened": "as §2"}, "Mus musculus [22]": {"tested_on": "Mus musculus", "test": "Antihyperalgesic activity in CFA induced CD-1 albino mouse assessed as inhibition of mechanical hyperalgesia by measuring paw withdrawal latency at 50 to 200 mg/kg, po measured after 80 mins by paw pressure test", "assay_type": "functional, organism-based", "conditions": "dose 50-200 mg/kg", "procedure,_shortened": "as §3"}, "Mus musculus [23]": {"tested_on": "Mus musculus", "test": "Antihyperalgesic activity in CFA induced CD-1 albino mouse assessed as inhibition of mechanical allodynia by measuring paw withdrawal threshold at 50 to 200 mg/kg, po measured after 40 mins by von frey test", "assay_type": "functional, organism-based", "conditions": "dose 50-200 mg/kg", "procedure,_shortened": "as §1"}}, "note": "The source made the active and inactive calls.", "data": [{"smiles": "CC(=O)Sc1ccccc1C(=O)O", "values": [{"measurement": "Ki", "setting": "Carbonic anhydrase 7", "result": 18.5, "unit": "µM"}, {"measurement": "Ki", "setting": "Carbonic anhydrase 2", "result": 64.3, "unit": "µM"}, {"measurement": "Activity", "setting": "Mus musculus [1]", "result": "Active"}, {"measurement": "Activity", "setting": "Mus musculus [2]", "result": "Active"}, {"measurement": "Activity", "setting": "Mus musculus [3]", "result": "Active"}, {"measurement": "Activity", "setting": "Mus musculus [4]", "result": "Active"}, {"measurement": "Activity", "setting": "Mus musculus [5]", "result": "Active"}, {"measurement": "Ki", "setting": "Carbonic anhydrase 12", "result": 14, "unit": "µM"}, {"measurement": "Activity", "setting": "Mus musculus [6]", "result": "Active"}, {"measurement": "Ki", "setting": "Carbonic anhydrase 1", "result": 72.5, "unit": "µM"}, {"measurement": "Ki", "setting": "Carbonic anhydrase 4", "result": 77.3, "unit": "µM"}, {"measurement": "Ki", "setting": "Carbonic anhydrase 9", "result": 10.9, "unit": "µM"}]}, {"smiles": "CC(=O)[Se]c1ccccc1C(=O)O", "values": [{"measurement": "Activity", "setting": "Mus musculus [7]", "result": "Active"}, {"measurement": "Activity", "setting": "Mus musculus [8]", "result": "Active"}, {"measurement": "Activity", "setting": "Mus musculus [9]", "result": "inactive"}, {"measurement": "Ki", "setting": "Carbonic anhydrase 7", "result": 5.2, "unit": "µM"}, {"measurement": "Activity", "setting": "Mus musculus [10]", "result": ">50", "unit": "%"}, {"measurement": "Ki", "setting": "Carbonic anhydrase 2", "result": 32, "unit": "µM"}, {"measurement": "Ki", "setting": "Carbonic anhydrase 12", "result": 8.2, "unit": "µM"}, {"measurement": "Ki", "setting": "Carbonic anhydrase 1", "result": 5.2, "unit": "µM"}, {"measurement": "Activity", "setting": "Mus musculus [11]", "result": "inactive"}, {"measurement": "Activity", "setting": "Mus musculus [12]", "result": "Active"}, {"measurement": "Ki", "setting": "Carbonic anhydrase 4", "result": 48, "unit": "µM"}, {"measurement": "Activity", "setting": "Mus musculus [13]", "result": "inactive"}, {"measurement": "Ki", "setting": "Carbonic anhydrase 9", "result": 1.4, "unit": "µM"}, {"measurement": "Activity", "setting": "Mus musculus [14]", "result": ">50", "unit": "%"}]}, {"smiles": "CC(=O)Oc1ccccc1C(=O)O", "note": "[ASPIRIN]", "values": [{"measurement": "Ki", "setting": "Carbonic anhydrase 7", "result": "> 100", "unit": "µM"}, {"measurement": "Activity", "setting": "Mus musculus [15]", "result": "Active"}, {"measurement": "Activity", "setting": "Mus musculus [16]", "result": "inactive"}, {"measurement": "Activity", "setting": "Mus musculus [17]", "result": "inactive"}, {"measurement": "Activity", "setting": "Mus musculus [18]", "result": "Dose-Dependent Effect"}, {"measurement": "Ki", "setting": "Carbonic anhydrase 12", "result": "> 100", "unit": "µM"}, {"measurement": "Activity", "setting": "Mus musculus [19]", "result": "Active"}, {"measurement": "Ki", "setting": "Carbonic anhydrase 1", "result": "> 100", "unit": "µM"}, {"measurement": "Activity", "setting": "Mus musculus [20]", "result": "Dose-Dependent Effect"}, {"measurement": "Activity", "setting": "Mus musculus [21]", "result": "Dose-Dependent Effect"}, {"measurement": "Activity", "setting": "Mus musculus [22]", "result": "inactive"}, {"measurement": "Ki", "setting": "Carbonic anhydrase 4", "result": "> 100", "unit": "µM"}, {"measurement": "Ki", "setting": "Carbonic anhydrase 9", "result": "> 100", "unit": "µM"}, {"measurement": "Activity", "setting": "Mus musculus [23]", "result": "Active"}]}]}
